{"source": "paper PMC4115637", "about": "(Pharmacology Research & Perspectives, 2014)", "key": {"[1]": {"target": "human TRPA1 (Homo sapiens, UniProt O75762)", "sequence (O75762 whole entry)": "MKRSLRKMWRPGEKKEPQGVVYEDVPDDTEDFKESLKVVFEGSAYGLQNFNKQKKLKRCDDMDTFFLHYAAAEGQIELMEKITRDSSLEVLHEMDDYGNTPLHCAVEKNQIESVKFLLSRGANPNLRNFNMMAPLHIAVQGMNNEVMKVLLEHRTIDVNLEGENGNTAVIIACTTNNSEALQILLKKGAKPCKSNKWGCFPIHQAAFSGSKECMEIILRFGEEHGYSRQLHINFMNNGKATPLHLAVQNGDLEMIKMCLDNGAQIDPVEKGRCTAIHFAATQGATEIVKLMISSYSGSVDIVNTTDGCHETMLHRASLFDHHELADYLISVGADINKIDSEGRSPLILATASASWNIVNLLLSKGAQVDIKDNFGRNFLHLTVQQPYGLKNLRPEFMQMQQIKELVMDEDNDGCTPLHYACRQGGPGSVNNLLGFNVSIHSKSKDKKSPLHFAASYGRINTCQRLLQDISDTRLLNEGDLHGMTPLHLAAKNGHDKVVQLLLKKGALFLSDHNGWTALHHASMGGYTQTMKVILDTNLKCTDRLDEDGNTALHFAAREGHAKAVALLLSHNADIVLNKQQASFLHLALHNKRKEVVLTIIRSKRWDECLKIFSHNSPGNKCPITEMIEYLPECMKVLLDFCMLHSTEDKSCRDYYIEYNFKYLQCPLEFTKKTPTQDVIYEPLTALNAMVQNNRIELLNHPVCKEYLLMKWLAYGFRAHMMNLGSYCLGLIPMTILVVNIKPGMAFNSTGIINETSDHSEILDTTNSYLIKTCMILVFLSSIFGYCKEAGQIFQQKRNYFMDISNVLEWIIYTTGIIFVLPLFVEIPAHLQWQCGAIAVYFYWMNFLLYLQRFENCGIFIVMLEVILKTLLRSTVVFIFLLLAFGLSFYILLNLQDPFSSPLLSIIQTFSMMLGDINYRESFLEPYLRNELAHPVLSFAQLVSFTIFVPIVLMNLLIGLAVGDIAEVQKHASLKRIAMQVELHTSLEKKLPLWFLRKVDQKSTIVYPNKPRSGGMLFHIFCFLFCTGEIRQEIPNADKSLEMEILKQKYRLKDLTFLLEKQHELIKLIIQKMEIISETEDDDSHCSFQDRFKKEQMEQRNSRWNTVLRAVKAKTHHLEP", "test": "Calcium flux in HEK-293 cells overexpressing TRPA1", "format": "cell-based", "details": "concentrations up to 1 mmol/L"}, "[2]": {"target": "human TRPM8 (Homo sapiens, UniProt Q7Z2W7)", "sequence (Q7Z2W7 whole entry)": "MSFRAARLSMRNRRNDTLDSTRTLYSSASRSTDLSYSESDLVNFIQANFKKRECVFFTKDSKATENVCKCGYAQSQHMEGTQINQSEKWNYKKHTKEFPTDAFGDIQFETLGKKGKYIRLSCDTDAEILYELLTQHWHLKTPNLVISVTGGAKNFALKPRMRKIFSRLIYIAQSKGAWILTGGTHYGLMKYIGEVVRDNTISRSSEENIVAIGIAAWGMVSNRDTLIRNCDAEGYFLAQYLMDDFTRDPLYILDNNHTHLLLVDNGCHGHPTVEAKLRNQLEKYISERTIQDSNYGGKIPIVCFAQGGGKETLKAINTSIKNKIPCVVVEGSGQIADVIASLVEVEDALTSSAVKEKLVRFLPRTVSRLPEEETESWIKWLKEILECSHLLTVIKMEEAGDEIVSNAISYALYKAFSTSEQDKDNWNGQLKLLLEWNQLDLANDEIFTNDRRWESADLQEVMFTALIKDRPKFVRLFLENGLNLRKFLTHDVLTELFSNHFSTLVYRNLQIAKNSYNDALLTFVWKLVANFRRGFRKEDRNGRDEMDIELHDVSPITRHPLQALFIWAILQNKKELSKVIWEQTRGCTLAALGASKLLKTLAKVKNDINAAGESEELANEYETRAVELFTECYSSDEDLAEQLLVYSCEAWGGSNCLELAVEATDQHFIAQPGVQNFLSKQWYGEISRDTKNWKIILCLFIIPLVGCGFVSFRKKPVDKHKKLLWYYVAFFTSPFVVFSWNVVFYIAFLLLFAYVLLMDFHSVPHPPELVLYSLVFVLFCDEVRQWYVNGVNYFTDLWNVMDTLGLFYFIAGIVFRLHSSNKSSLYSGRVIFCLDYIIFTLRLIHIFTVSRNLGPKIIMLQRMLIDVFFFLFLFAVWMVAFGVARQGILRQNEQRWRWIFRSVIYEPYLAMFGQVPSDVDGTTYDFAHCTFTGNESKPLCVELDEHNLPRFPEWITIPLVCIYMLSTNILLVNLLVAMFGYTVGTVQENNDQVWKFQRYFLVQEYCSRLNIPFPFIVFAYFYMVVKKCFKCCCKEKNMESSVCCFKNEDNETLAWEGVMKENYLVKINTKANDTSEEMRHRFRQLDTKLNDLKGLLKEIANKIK", "test": "Calcium flux in HEK-293 cells overexpressing TRPM8", "format": "cell-based", "details": "concentrations up to 1 mmol/L"}, "[3]": {"target": "human TRPV1 (Homo sapiens, UniProt Q8NER1)", "sequence (Q8NER1 whole entry)": "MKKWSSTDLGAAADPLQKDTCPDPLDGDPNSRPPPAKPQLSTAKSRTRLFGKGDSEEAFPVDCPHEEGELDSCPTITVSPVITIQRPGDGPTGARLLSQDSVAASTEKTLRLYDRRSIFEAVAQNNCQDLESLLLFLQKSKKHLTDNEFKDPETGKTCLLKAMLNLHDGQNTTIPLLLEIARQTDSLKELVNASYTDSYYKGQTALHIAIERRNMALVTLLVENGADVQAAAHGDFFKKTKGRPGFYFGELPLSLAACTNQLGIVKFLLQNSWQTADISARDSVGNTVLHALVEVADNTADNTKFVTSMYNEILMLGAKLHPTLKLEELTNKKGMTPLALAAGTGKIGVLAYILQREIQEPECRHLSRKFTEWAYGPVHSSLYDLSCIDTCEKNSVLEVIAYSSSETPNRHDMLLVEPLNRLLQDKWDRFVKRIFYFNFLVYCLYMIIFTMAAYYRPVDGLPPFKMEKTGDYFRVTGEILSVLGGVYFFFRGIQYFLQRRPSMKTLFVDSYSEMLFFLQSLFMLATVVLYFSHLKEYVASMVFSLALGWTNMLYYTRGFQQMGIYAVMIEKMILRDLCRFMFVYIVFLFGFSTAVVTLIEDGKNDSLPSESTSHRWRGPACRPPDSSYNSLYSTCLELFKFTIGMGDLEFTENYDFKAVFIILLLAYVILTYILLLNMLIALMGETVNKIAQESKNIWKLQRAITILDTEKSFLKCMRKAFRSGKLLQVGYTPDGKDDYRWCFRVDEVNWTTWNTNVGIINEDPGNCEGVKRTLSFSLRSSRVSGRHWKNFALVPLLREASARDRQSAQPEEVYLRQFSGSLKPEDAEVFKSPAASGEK", "test": "Calcium flux in HEK-293 cells overexpressing TRPV1", "format": "cell-based", "details": "concentrations up to 1 mmol/L"}, "[4]": {"target": "human TRPV4 (Homo sapiens, UniProt Q9HBA0)", "sequence (Q9HBA0 whole entry)": "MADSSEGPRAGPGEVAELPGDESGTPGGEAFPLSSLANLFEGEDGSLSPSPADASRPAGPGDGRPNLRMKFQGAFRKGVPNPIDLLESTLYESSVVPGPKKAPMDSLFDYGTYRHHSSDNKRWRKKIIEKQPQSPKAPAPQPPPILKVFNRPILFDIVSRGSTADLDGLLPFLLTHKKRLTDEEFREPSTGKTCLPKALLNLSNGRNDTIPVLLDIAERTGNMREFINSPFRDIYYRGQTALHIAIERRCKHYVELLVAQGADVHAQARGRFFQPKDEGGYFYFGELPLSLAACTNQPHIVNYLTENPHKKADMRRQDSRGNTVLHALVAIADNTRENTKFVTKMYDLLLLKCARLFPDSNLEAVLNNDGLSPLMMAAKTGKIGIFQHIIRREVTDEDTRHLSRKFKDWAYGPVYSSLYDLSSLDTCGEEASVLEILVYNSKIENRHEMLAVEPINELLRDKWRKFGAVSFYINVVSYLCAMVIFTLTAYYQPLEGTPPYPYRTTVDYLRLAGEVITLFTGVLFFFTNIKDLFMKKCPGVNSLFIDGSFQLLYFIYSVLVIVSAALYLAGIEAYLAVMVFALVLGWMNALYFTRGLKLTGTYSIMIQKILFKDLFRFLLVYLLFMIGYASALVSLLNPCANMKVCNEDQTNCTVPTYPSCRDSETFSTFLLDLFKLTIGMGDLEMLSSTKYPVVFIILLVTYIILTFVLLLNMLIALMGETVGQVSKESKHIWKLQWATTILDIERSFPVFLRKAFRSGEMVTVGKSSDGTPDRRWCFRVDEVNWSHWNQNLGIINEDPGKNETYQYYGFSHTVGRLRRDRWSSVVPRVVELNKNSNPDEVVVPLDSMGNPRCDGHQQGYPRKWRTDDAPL", "test": "Calcium flux in HEK-293 cells overexpressing TRPV4", "format": "cell-based", "details": "concentrations up to 1 mmol/L"}, "[5]": {"target": "T1, human TRPV3 (Homo sapiens, UniProt Q8NET8)", "T1 sequence (Q8NET8 1-790)": "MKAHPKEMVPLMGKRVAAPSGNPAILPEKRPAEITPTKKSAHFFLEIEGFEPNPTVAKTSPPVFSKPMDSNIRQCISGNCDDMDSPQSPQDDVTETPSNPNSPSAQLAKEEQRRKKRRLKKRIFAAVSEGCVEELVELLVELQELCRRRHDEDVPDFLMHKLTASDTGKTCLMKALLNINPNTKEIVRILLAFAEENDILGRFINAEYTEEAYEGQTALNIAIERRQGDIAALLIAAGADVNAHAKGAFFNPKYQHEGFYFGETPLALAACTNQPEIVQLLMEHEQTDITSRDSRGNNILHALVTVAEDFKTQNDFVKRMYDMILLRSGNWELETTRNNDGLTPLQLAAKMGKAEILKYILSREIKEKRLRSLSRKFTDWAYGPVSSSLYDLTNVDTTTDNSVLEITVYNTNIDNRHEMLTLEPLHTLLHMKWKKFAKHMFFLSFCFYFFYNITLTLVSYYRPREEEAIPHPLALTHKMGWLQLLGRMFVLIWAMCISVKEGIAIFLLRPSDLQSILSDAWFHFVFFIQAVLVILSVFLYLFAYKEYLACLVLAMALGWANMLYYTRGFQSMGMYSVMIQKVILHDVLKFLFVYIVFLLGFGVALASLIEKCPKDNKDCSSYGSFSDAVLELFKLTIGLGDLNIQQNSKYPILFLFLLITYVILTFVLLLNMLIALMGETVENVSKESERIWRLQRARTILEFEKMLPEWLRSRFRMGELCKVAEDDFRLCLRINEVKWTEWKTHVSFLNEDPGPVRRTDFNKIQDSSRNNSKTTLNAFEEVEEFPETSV", "test": "Whole-cell recordings in TRPV3-overexpressing HEK-293 cells", "format": "cell-based", "details": "250 μmol/L, 500 μmol/L, 1 mmol/L; negative holding potential", "summary_of_the_method": "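HEK-293 cells stably overexpressing human TRPV3 were plated on concanavalin A-coated coverslips and used within 24 h. Whole-cell voltage clamp at −60 or −70 mV with 3–5 MΩ pipettes. External saline: NaCl/KCl/MgCl2/HEPES/glucose/2 mmol/L CaCl2, pH 7.4. CsCl/EGTA internal, pH 7.3. Test compound was perfused or injected, with a fresh cell for each recording. Peak versus basal inward current was compared by one-tailed paired t-test.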"}, "[6]": {"target": "T2, TRPV3-R696K (Homo sapiens, UniProt Q8NET8, R696K)", "T2 sequence (Q8NET8 1-790 R696K)": "T1 sequence (Q8NET8 1-790) with R696K", "test": "Calcium flux in HEK-293 cells transiently transfected with TRPV3-R696K", "format": "cell-based", "details": "100 μmol/L carvacrol, 100 μmol/L 2-APB, 100 and 200 μmol/L drofenine"}, "[7]": {"target": "T3, TRPV3 in HaCaT cells (Homo sapiens, UniProt Q8NET8)", "T3 sequence (Q8NET8 1-790)": "T1 sequence (Q8NET8 1-790)", "test": "Calcium flux in HaCaT cells", "format": "cell-based"}, "[8]": {"target": "T1, human TRPV3", "test": "Re-evaluation of screening hits as TRPV3 agonists", "format": "cell-based", "details": "Table 1"}, "[9]": {"system": "neomycin-induced hair cell loss", "details": "ref Coffin et al. [2010]; cited from earlier work"}}, "note": "Numbering of substitutions follows the chain as printed."}
{"compound": "CCN(CC)CCOC(=O)C(c1ccccc1)C1CCCCC1", "note": "(stereo not shown) [drofenine]", "values": [{"measurement": "activation of TRPA1", "setting": "[1]", "value": "not observed"}, {"measurement": "activation of TRPM8", "setting": "[2]", "value": "not observed"}, {"measurement": "activation of TRPV1", "setting": "[3]", "value": "not observed"}, {"measurement": "activation of TRPV4", "setting": "[4]", "value": "not observed"}, {"measurement": "inward currents", "setting": "[5]", "value": "dose-dependently induced inward currents"}, {"measurement": "calcium flux in TRPV3-R696K", "setting": "[6]", "value": "diminished-to-no-function"}, {"measurement": "EC50", "setting": "[7]", "value": 605, "unit": "µM"}, {"measurement": "maximum change in fluorescence relative to ionomycin", "setting": "[7]; HaCaT cells", "value": "~80", "unit": "%"}, {"measurement": "Comment(s): re-evaluation as TRPV3 agonist", "setting": "[8]", "value": "TRPV3-selective agonist"}, {"measurement": "effect on neomycin-induced hair cell loss", "setting": "[9]", "value": "inhibitor of neomycin-induced hair cell loss"}]}
